# Measured values published in ChEMBL document CHEMBL1121866, “Synthesis of 5'-thymidinyl bis(1-aziridinyl)phosphinates as antineoplastic agents” (1981).
# Assays:
# Assay type in all cases: functional
# [1] = tested on: Mus musculus; test: Compound was evaluated for antitumor activity against L1210 leukemia in mice by NCI screener test at a dose of 50 mg/kg
# Method in brief: (§1)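 Tested in mice bearing L1210 or P-388 leukemia in the National Cancer Institute screening program under NCI standard assay protocols. Read-out is survival as % T/C, treated versus control, at each dose level.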
# [2] = tested on: Mus musculus; test: Compound was evaluated for antitumor activity against L1210 leukemia in mice by NCI screener test at a dose of 100 mg/kg; method in brief: as §1
# [3] = tested on: Mus musculus; test: Compound was evaluated for antitumor activity against L1210 leukemia in mice by NCI screener test at a dose of 200 mg/kg; method in brief: as §1
# [4] = tested on: Mus musculus; test: Compound was evaluated for antitumor activity against P-388 leukemia in mice by NCI screener test at a dose of 200 mg/kg; method in brief: as §1
# [5] = tested on: Mus musculus; test: Compound was evaluated for antitumor activity against L1210 leukemia in mice by W screener test at a dose of 250 mg/kg
# [6] = tested on: Mus musculus; test: Compound was evaluated for antitumor activity against P-388 leukemia in mice by NCI screener test at a dose of 100 mg/kg; method in brief: as §1
# [7] = tested on: Mus musculus; test: Compound was evaluated for antitumor activity against P-388 leukemia in mice by NCI screener test at a dose of 25 mg/kg; method in brief: as §1
# [8] = tested on: Mus musculus; test: Compound was evaluated for antitumor activity against P-388 leukemia in mice by NCI screener test at a dose of 50 mg/kg; method in brief: as §1
# [9] = tested on: Mus musculus; test: Compound was evaluated for antitumor activity against L1210 leukemia in mice by W screener test at a dose of 500 mg/kg
# Method in brief: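 L1210 leukemia in mice, run at Virginia Commonwealth University by G. L. Wampler at higher dose levels, following NCI standard assay guidelines. Activity is reported as survival % T/C.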
SMILES,T/C [1] [%],T/C [2] [%],T/C [3] [%],T/C [4] [%],T/C [5] [%],T/C [6] [%],T/C [7] [%],T/C [8] [%],T/C [9] [%]
Cc1cn([C@H]2C[C@H](O)[C@@H](CO[P+]([O-])(N3CC3(C)C)N3CC3(C)C)O2)c(=O)[nH]c1=O (stereo partly drawn),94,105,124,,,,,,
Cc1cn([C@H]2C[C@H](O)[C@@H](CO[P+]([O-])(N3CC3)N3CC3)O2)c(=O)[nH]c1=O,107,100,94,,,,,,
CC(=O)O[C@H]1C[C@H](n2cc(C)c(=O)[nH]c2=O)O[C@@H]1CO[P+]([O-])(N1CC1)N1CC1,107,,112,142,111,124,104,112,111
CC(=O)O[C@H]1C[C@H](n2cc(C)c(=O)[nH]c2=O)O[C@@H]1CO[P+]([O-])(N1CC1(C)C)N1CC1(C)C (stereo partly drawn),110,112,123,154,125,141,110,138,137
